Most compounds without a hit are left out; they make up all but 4.1% or so of the library.
MEKK3 PB1 HTS: modulators (inhibitors or enhancers) of MEK5 binding to human MEKK3 PB1 domain; bead-based flow cytometry, Alexa488-MEK5 binding to MEKK3; actives lie on both sides; 0 = blocked by unlabeled MEK5, 100 = vehicle; AID 1529; binding response (% of control), % at 10 µM; 1.4% of 290,000 active; Q99759;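 active means binding response more than 3 SD above or below the average of its plate-row segment, actives on both sides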;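 further: Alexa488 bead fluorescence after subtracting the streptavidin-only scavenger bead signal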
Target sequence (Q99759 whole entry, looked up, the tested form may be a part): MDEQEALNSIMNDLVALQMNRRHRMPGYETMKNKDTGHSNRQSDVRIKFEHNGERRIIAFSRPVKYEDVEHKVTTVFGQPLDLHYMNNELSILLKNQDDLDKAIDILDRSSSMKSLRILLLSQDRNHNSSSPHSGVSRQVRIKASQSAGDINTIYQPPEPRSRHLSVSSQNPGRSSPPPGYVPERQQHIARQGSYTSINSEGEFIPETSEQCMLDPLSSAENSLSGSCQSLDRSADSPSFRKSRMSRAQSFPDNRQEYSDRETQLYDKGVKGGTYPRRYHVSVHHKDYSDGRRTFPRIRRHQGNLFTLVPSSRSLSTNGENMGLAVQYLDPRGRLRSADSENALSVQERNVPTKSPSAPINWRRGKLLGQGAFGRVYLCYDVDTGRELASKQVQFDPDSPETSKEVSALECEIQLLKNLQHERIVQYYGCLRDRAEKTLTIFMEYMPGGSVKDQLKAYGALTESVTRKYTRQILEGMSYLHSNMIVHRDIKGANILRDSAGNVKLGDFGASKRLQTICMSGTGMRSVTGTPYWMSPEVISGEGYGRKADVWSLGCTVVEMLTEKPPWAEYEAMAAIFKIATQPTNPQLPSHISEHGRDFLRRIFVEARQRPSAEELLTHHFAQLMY
MEKK2 mut-MEK5: signal of MEK5 binding to mutant human MEKK2 PB1 domain | AID 1530 | percent response, % at 10 µM | bead flow cytometry, Alexa488-MEK5 binding to MEKK2 mutant | 0.35% of 290,000 active; in the data active means percent response above about 24%, passing the limit was not always enough
T cruzi inh: blocks replication of Trypanosoma cruzi; 1.4% of 300,000 active; AID 1885; T. cruzi beta-gal in NIH3T3, luminescence, 90 h; inhibition, % (test concentration not listed);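 active means mean inhibition across valid replicates above about 55%, limit read from the data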;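 further: signal also drops with host cell toxicity which is not excluded here; 0% = plate median of DMSO wells and 100% = zero luminescence signal; higher percent means less beta-gal luminescence so fewer parasites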
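System: mouse NIH/3T3 fibroblasts infected with β-gal-expressing T. cruzi Tulahuen C4 / Input: NIH/3T3 cells, 5,000 per well / Buffer or medium: Low-serum DMEM with 2% FBS / Probe or stimulus: 5000 reporter trypomastigotes per well / Schedule: ≥90 h infection period, 3 h prior cell attachment / Measured by: GalScreen luminescence, 60 min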
MEKK2 WT-MEK5: raises or lowers MEK5 binding to wildtype human MEKK2 PB1 domain | bead flow cytometry, Alexa488-MEK5 binding to MEKK2 WT; actives lie on both sides | binding response (% of control), % at 10 µM | 1.1% of 290,000 active | Q9Y2U5 | AID 1531; in the data active means binding response below about 67% or above about 130%
NS3 helicase inh: inhibitors of Hepatitis C virus NS3 helicase. NS3 helicase DNA unwinding, Cy5 molecular beacon fluorescence. inhibition, % at 10.9 µM. 0.56% of 290,000 active. AID 1800;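 active means inhibition above the mean of all tested compounds plus 3 SD, set per campaign, cut at about 35% in these data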;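 further: 0% = DMSO wells and 100% = thioflavine S control wells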
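Compound dosing – single dose, 10.9 µM nominal final, DMSO 0.8% final · System – NS3 helicase fragment of HCV · Buffer or medium – MOPS pH 6.5, MgCl2, DTT, Tween20, BSA · Signal – Cy5 beacon fluorescence read at start and 1 h · Also added – annealed dual-labelled DNA beacon duplex, ATP-started · Schedule – 1 h at 25 °C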
FID counter: counter-screen for HCV NS3 helicase inhibitors: DNA intercalator displacement. DNA fluorescent intercalator displacement, fluorescence. inhibition, % at 7.9 µM. 0.17% of 290,000 active. AID 1845; in the data active means inhibition above about 37%;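 further: 0% = vehicle and 100% = reference compound; higher means more ethidium bromide displaced from hairpin DNA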
* = called active by the depositor; ? = inconclusive; · = not tested or not shown.

SMILES	MEKK3 PB1 HTS	MEKK2 mut-MEK5	T cruzi inh	MEKK2 WT-MEK5	NS3 helicase inh	FID counter
O=C(CSc1oc(-c2cccs2)nc1S(=O)(=O)c1ccccc1)NC1CCCCC1	94	1	60*	95	0	-1
Cc1cc(C)c2cc(CN(CCN3CCCC3)C(=O)Nc3ccc(F)cc3)c(=O)[nH]c2c1	105	18	14	126	-1	-2
Oc1ccc(CN2CCc3ccccc3C2)c2cccnc12	90	-10	57*	95	-11	-8
CCN1CCN(CCOc2cccc(Oc3ccccc3)c2)CC1	106	-4	?	109	-15	16
CC1CN(C(=O)CCNC(=O)c2ccccc2Cl)CC(C)O1 (configuration not stated)	95	-1	5	100	12	-1
CCOC(=O)CC/C(=N\NC(N)=O)c1ccc(OC)c(Cl)c1	·	·	-24	·	·	·
Cc1nn(CC(=O)Nc2ccc(S(N)(=O)=O)cc2)c(=O)c2ccccc12	102	-2	5	99	13	-8
CCN1/C(=C/c2sc(-c3ccccc3C)c[n+]2C)Sc2ccccc21	97	2	66*	101	-29	0
O=C(OCC(=O)N(C1CCCCC1)C1CCCCC1)c1cnccn1	·	·	1	·	-11	-14
Cc1[nH]c2ccccc2c1C(=O)C(=O)NCc1ccncc1	107	4	5	105	12	-3
COC(=O)Nc1nc(-c2cc(Cl)ccc2Cl)cs1	100	-2	80*	96	-5	-5
O=C(COc1ccc(F)cc1Cl)Nc1nc(-c2ccccn2)cs1	·	·	76*	·	·	·
CN(Cc1ccccc1)C1=CC(=[N+]2CCCCC2)CC(C)(C)C1	109	-3	70*	102	2	12
Cc1ccc2c(=O)c(CN3CCCCCC3)c(C)[nH]c2c1C	106	6	16	114	-19	-7
Cc1c(CN(C)C)c2c(n1C)C(=O)c1ccc(Br)cc1-2	99	0	1	100	1	27
O=C(Cc1ncc(C(F)(F)F)cc1Cl)NCc1ccco1	97	-46	-12	93	-4	4
CCN1CCN(CCCNC(=O)c2cc3cc4ccc(OC)cc4nc3o2)CC1	·	·	43	·	-5	33
COc1ccccc1Nc1ncnc2c1c(C)c(C)n2CCCN(C)C	107	17	58*	116	-29	6
Clc1ccc(CNCCCSc2ncccn2)cc1Cl	106	23	56*	127	-11	13
COCCCNC(=S)N1CCN(C(c2ccccc2)c2ccccc2)CC1	98	-1	-16	96	4	-2
Cc1ccc(NC2=C(NC(=O)c3ccccc3)C(=O)c3ccccc3C2=O)cc1Cl	96	12	-1	114	-3	2
O=[N+]([O-])c1ccc(Oc2ccc(S(=O)(=O)N3CCOCC3)cn2)cc1	·	·	0	·	·	·
CCc1ccc2nc(N(CCN(C)C)C(=O)c3ccc4ncsc4c3)sc2c1	102	13	64*	118	-75	17
Cc1ccc(-n2sc3ccccc3c2=O)cc1	101	-4	74*	91	3	-6
Cc1ccc(CN2CCN(Cc3cccc4c3OCO4)CC2CCO)cc1 (configuration not stated)	103	5	90*	108	4	10
O=C(COC(=O)c1nc(Cl)ccc1Cl)NC(=O)c1ccccc1	102	1	-3	98	2	-8
FC(F)(F)c1cnc(Sc2ncn[nH]2)c(Cl)c1	98	-3	-7	96	-3	1
CC(=O)NCC(=O)OC(C)C(=O)Nc1ccc(C(C)=O)cc1 (configuration not stated)	101	-3	0	98	8	2
COCc1cc(CN2CCCC2)c(O)c2ncccc12	102	1	64*	103	-4	-5

Screening results from PubChem.
